# Screens: PubChem, Johns Hopkins Ion Channel Center
# Hits are enriched below; roughly 3.5% of the tested compounds scored in any of these assays.
# MrgX1 ag: agonists of human MrgX1 receptor, primary screen, HEK293 cells, Fluo-4 calcium flux; Mas-related G-protein coupled receptor member X1 (Homo sapiens), Q96LB2; Fluo-4 calcium fluorescence, agonist mode; active compounds read high; B-score at 10 µM; 310,000 compounds, 0.44% hits; AID 588627, 2011;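 active = calcium response B-score plate-corrected fluorescence ratio at least 3 library SD, with starting fluorescence B-score inside 5 SD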
# Target sequence (Q96LB2 whole entry, looked up): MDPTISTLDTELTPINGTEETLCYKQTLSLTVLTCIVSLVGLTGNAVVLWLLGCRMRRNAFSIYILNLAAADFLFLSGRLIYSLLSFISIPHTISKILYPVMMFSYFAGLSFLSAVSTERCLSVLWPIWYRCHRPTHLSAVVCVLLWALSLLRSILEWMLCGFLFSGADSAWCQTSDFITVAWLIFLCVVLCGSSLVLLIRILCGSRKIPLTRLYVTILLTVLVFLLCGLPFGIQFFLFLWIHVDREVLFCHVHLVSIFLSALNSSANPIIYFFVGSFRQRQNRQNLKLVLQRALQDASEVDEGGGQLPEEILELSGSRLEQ
#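 Assay system: stable human MrgX1 HEK293 cell line. Quantity: 15,000 cells per well. Schedule: cells plated overnight, dye loaded 0.5 h 37 °C, 0.5 h room temperature. Detection: Fluo-4 NW calcium-flux fluorescence, kinetic read. Read-out basis: peak-minus-minimum fluorescence over baseline, converted to B scores. Control set: positive and negative control wells on each plate.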
# RGS4 inh: RGS4 inhibitors, primary screen, cell-based, HEK293 M3R inducible RGS4, calcium flux; Regulator of G-protein signaling 4 (Homo sapiens), P49798; Fluo-4 calcium flux; active compounds read high; triggered by carbachol at its EC20; B-score at 10 µM; 310,000 compounds, 0.45% hits; AID 463165, 2010;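 active = B-score, a plate-corrected calcium signal, over three deviations above library mean, with baseline fluorescence within five deviations of library mean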;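 note: RGS4 expression induced by doxycycline in cells with stable M3 receptor; B-score is computed from the integrated fluorescence ratio over baseline after carbachol; higher B-score means a larger calcium signal and so more RGS4 inhibition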
# MrgX1 antagonist: antagonists of human MrgX1 receptor, primary screen, HEK293 cells, Fluo-4 calcium flux. Mas-related G-protein coupled receptor member X1 (Homo sapiens), Q96LB2. BAM8-22 antagonism; active compounds read low. B-score at 10 µM. 310,000 compounds, 1.3% hits. AID 588676, 2011;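 active = calcium-response B-score plate-corrected more than 3 library SD below zero, starting fluorescence within 5 deviations, no agonist response on first addition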;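 note: peak minus trough fluorescence over baseline after final BAM8-22 challenge near maximal dose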
# MrgX1 allo act: positive allosteric modulators of MrgX1, primary screen, HEK293 cells, Fluo-4 calcium flux; Mas-related G-protein coupled receptor member X1 (Homo sapiens), Q96LB2; FDSS; active compounds read high; B-score at 10 µM; 310,000 compounds, 0.63% hits; AID 588675, 2011;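 active = plate-corrected calcium response at least 3 library SD above typical, normal starting fluorescence, not activating the receptor alone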;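 note: compound read alongside a low EC10 to EC30 dose of BAM8-22 agonist; peak minus trough fluorescence over baseline measured at the second addition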
# RGS4 pot: RGS4 potentiators or activators, primary screen, cell-based, HEK293 M3R inducible RGS4, calcium flux. 310,000 compounds, 0.92% hits. carbachol calcium flux Fluo4; active compounds read low. AID 463111, 2010. B-score at 10 µM;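 active = B-score of the integrated calcium signal more than 4 SD below the library mean, with starting fluorescence not abnormally high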;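 note: negative B-score means reduced calcium response which marks RGS4 activation or potentiation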
#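 Material: Inducible-RGS4 HEK293 cells carrying M3 receptor; also added: carbachol at ECmax as muscarinic agonist stimulus; incubation: compound preincubation 20 min at room temperature before agonist; signal: Fluo4-AM (2 µM) calcium-flux fluorescence, kinetic read; measure: integrated calcium ratio converted to B score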
# RGS4 activ val: reduced carbachol calcium response, RGS4-induced M3R cells, confirmation, RGS4 activator project, cell-based, HEK293 M3R/RGS4 inducible, calcium flux, duplicate; AID 602282, 2012; 1,100 compounds, 89% hits; carbachol calcium flux Fluo4; inhibition, % at 10 µM; shares compounds with RGS4 pot;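 active = inhibition above 3 SD of the buffer control wells, cut at about 41% in these data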;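 note: signal is the integrated peak-minus-minimum Fluo4 fluorescence over baseline ratio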
# M3R Ca counter: RGS4 activator counter-screen hit in non-induced cells; shares compounds with RGS4 pot; HEK293 M3R non-induced RGS4, Fluo4 calcium flux; after carbachol challenge at its EC90; inhibition, % at 10 µM; 1,100 compounds, 82% hits; AID 602283;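 active = inhibition exceeding 3 SD of buffer-only control wells, cut at about 26% in these data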;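 note: percent drop in integrated peak-minus-baseline over baseline Fluo4 ratio after carbachol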
# An asterisk follows results filed as active; i = inactive; . = no result shown.
SMILES,MrgX1 ag,RGS4 inh,MrgX1 antagonist,MrgX1 allo act,RGS4 pot,RGS4 activ val,M3R Ca counter
CC1CC(CCC(=O)NC(=S)Nc2ccc(S(N)(=O)=O)cc2)C(=O)O1 (centres undefined),i,i,i,i,i,.,.
O=C(/C=C1\SC(=O)N(CC(=O)Nc2ccc(Cl)cc2)C1=O)Nc1ccc(F)cc1,i,i,i,i,i,.,.
CN(C)CC(=O)N1c2ccccc2Sc2ccc(Cl)cc21,i,i,i,i,-8*,91*,69*
Cc1cccc(N2CCN(C(=O)c3ccc(CS(=O)Cc4ccc(Cl)cc4)o3)CC2)c1C (centres undefined),i,i,i,i,i,.,.
C=CCOC(=O)C1=C(C)NC(SCC)=C(C#N)C1c1ccc(Cl)cc1 (centres undefined),i,i,i,i,-7.6*,93*,84*
COc1cc(/C=C2\NC(=S)N(C)C2=O)ccc1O,i,i,i,i,i,.,.
Cc1ccc(CNC(=O)CSc2nc3c(sc4ccccc43)c(=O)n2CCCN2CCCC2)cc1,i,i,i,i,-11*,94*,97*
COc1cc(C)c(NC(=S)NCCCN2CCOCC2)cc1OC,i,i,i,i,i,.,.
CN(C)CC/C=C1/c2ccccc2Sc2ccc(Cl)cc21,i,i,i,i,-9.5*,94*,96*
Clc1cccc(Cl)c1Cn1ccc(C2CC2)n1,i,i,i,i,i,.,.
CCN(CC#CCC(O)(c1ccccc1)c1ccccc1)C(C)C,i,i,i,i,-8.3*,79*,30*
CC(CCc1ccccc1)N(C)CC(O)c1cccc([N+](=O)[O-])c1 (centres undefined),i,i,i,i,i,.,.
CCOc1cc(-c2cc(-c3ccc(C)o3)nc(N)c2C#N)ccc1O,i,i,i,i,i,.,.
COC(=O)c1ccc(NC(=O)CNS(=O)(=O)c2cccs2)cc1,i,i,i,i,i,.,.
CCN(CC)CCC#CC(O)(c1ccccc1)c1ccccc1,i,i,i,i,-8.1*,93*,89*
CCN(CCO)c1nc(N2CCCCC2)c2cnn(C)c2n1,i,i,i,i,i,.,.
CCC[C@@H](NS(=O)(=O)c1ccc(C)cc1)C(=O)Oc1ccc2c3c(c(=O)oc2c1)CCC3,i,i,i,i,-7.6*,92*,71*
CC(C)NC(=O)CN(Cc1ccc(F)cc1)C(=O)CCC(=O)Nc1ccccn1,i,i,i,i,i,.,.
COC(=O)c1ccc(OCC(O)CNCC(c2ccc(OC)cc2)N(C)C)c(OC)c1 (centres undefined),i,i,i,i,i,.,.
O=C(O)c1cc([N+](=O)[O-])ccc1N1CCCCC1,i,i,i,i,i,.,.
O=C(COc1ccccc1)Nc1cccc(-c2nc3ccccc3[nH]2)c1,i,i,i,i,-8.1*,76*,37*
NC(=O)C[N+]1(CC#CC(O)(c2ccccc2)c2ccccc2)CCCC1,i,i,i,i,-12*,52*,0
CCCC1=NN2C(=N)/C(=C\c3cc(C)n(-c4cc(C)cc(C)c4)c3C)C(=O)N=C2S1,i,i,i,i,-8.6*,.,.
CN1/C(=C\C(=S)NC(=O)c2cccc(Br)c2)C(C)(C)c2ccccc21,i,i,i,i,i,.,.
